In ChEMBL document CHEMBL4002579, “Isolation and Structure Elucidation by LC-DAD-MS and LC-DAD-SPE-NMR of Cyclopeptide Alkaloids from the Roots of Ziziphus oxyphylla and Evaluation of Their Antiplasmodial Activity” (J Nat Prod, 2016):

What was measured:
MRC5 = assay: Cytotoxicity against human MRC5 cells assessed as decrease in cell proliferation/viability after 7 days by MTT assay; type: cell-based; details: MRC5, 168 h
In short: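 Human fetal lung fibroblast MRC-5 cells; tested up to a highest concentration of 64.0 μM. Result is the mean and standard deviation of three experiments.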

Plasmodium falciparum [1] = assay: Antiplasmodial activity against chloroquine-resistant Plasmodium falciparum K1 infected in human O+erythrocytes after 72 hrs by lactate dehydrogenase assay; type: functional, cell-based; details: K1, 72 h
Plasmodium falciparum [2] = assay: Antiplasmodial activity against multidrug-resistant Plasmodium falciparum K1 assessed as reduction in parasite growth by [3H]-hypoxanthine incorporation assay; type: functional

SMILES	IC50 (MRC5)	IC50 (Plasmodium falciparum [1])	IC50 (Plasmodium falciparum [2])
CCC(C)[C@@H]1NC(=O)[C@@H]2[C@H](CCN2C(=O)[C@H](C(C)CC)N(C)C)Oc2ccc(cc2)/C=C\NC1=O (stereo partly specified)	> 64 µM	> 32 µM	–
CCC(C)[C@@H]1NC(=O)[C@@H]2[C@H](CCN2C(=O)[C@H](Cc2c[nH]c3ccccc23)N(C)C)Oc2ccc(cc2)/C=C\NC1=O (stereo partly specified)	> 64 µM	13.6 µM	7.3 µM
CCC(C)[C@@H]1NC(=O)[C@@H]2[C@H](CCN2C(=O)[C@H](Cc2c[nH]c3ccccc23)N(C)C)Oc2ccc(O)c(c2)/C=C\NC1=O (stereo partly specified)	> 64 µM	7.1 µM	–
O=C1N/C=C\c2ccc(cc2)O[C@@H](c2ccccc2)[C@H](NC(=O)[C@@H]2CCCN2C(=O)/C=C/c2ccccc2)C(=O)N[C@H]1C(O)c1ccccc1 (stereo partly specified)	31.2 µM	7.4 µM	–
CCC(C)[C@@H]1NC(=O)[C@@H]2[C@H](CCN2C(=O)[C@H](Cc2c[nH]c3ccccc23)N(C)C)Oc2ccc(OC)c(c2)/C=C\NC1=O (stereo partly specified)	30.6 µM	3.2 µM	–
